Assay outcomes deposited in PubChem by several laboratories.
The list is not random: actives were taken first. Their share in the collection is about 4.4%.
TbMetRS inhib: T. brucei MetRS inhibitors, primary screen, biochemical, luminescence; methionyl-tRNA synthetase (Trypanosoma brucei brucei); purified T. brucei MetRS, ATP depletion, Kinase-Glo luminescence; inhibition, % at 11.9 µM; actives 0.4% (n = 360,000); AID 624268, 2012;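 active means inhibition above a per-plate cutoff of the control wells' mean inhibition plus 3 SD, cut at about 5.5% in these data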;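 further: 0% = DMSO wells median and 100% = median of wells with control inhibitor compound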
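Dosing: 11.9 µM compound single dose, 0.9% DMSO; Assay system: purified T. brucei MetRS enzyme; Measured by: Kinase-Glo luciferase luminescence reporting remaining unconsumed ATP; Schedule: 15 min plus 2 h at 25 °C.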
MsrA inh: bovine MsrA enzyme inhibitors, primary screen, biochemical, absorbance, HTS | AID 651718, 2012 | purified bovine MsrA, absorbance read-out | Methionine sulfoxide reductase A (Bos taurus) | actives 0.75% (n = 360,000) | inhibition, % at 15.5 µM; in the data active means inhibition above about 4.5%;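 further: 0% = vehicle wells with enzyme and 100% = reference inhibitor wells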
HTR2A ag: mouse Htr2a agonists via beta-arrestin recruitment, primary screen, cell-based, luminescence; activation, % at 7.6 µM; 5-hydroxytryptamine receptor 2A (Mus musculus), P35363; AID 624169, 2012; actives 0.66% (n = 360,000); CHO-K1 mHTR2A beta-arrestin complementation; percent of 30 µM serotonin response;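 active means activation above a run cutoff, the mean activation of all tested compounds plus 3 SD, cut at about 14% in these data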;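 further: 0% = plate median of compound wells and 100% = 30 µM serotonin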
Target sequence (P35363 whole entry, looked up): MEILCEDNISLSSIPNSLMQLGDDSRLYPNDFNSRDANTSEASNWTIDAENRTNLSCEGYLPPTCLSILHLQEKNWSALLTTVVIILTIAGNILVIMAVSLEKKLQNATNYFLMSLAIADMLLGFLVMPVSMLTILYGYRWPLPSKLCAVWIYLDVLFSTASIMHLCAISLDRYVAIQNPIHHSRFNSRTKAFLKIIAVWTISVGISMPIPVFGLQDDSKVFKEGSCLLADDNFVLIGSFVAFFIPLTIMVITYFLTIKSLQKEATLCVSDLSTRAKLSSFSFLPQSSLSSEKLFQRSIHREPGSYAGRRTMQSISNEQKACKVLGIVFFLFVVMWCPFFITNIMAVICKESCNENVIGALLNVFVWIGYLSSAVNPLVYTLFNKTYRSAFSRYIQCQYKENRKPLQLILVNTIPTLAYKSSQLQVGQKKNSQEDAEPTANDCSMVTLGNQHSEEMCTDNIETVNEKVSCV
MsrA act: bovine MsrA enzyme activators, primary screen, biochemical, absorbance, HTS; Methionine sulfoxide reductase A (Bos taurus); purified bovine MsrA, absorbance read-out; activation, % at 10.6 µM; actives 0.3% (n = 360,000); AID 602163, 2012; in the data active means activation above about 7.5%;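 further: 0% = vehicle and 100% = reference activator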
AI-2 QS mod: Vibrio harveyi AI-2 quorum sensing modulators, primary screen, JMH597 strain, luminescence/OD600 ratio. Vibrio harveyi JMH597 AI-2 luminescence/OD600 ratio, 9 h; active compounds read low; strain lacks LuxN and CqsS sensors; 0 = neutral-control median. activity change, % at 7.5 µM. actives 0.4% (n = 300,000); in the data active means activity change below about -75%, passing the limit was not always enough;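 further: luminescence divided by OD600 gain over 9 h not by final OD600 alone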
AHR act: AHR activators, primary screen, cell-based, luminescence, luciferase reporter, human. Aryl hydrocarbon receptor (Homo sapiens), P35869. AHR-responsive luciferase reporter cells. activation, % at 5 µM. actives 2.5% (n = 320,000). AID 2796, 2010; in the data active means activation above about 47%;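 further: 0% = vehicle wells and 100% = reference agonist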
TbMetRS confirm: T. brucei MetRS inhibitors, confirmation, biochemical, luminescence; inhibition, % at 11.9 µM; shares compounds with TbMetRS inhib; AID 624412, 2012; T. brucei MetRS enzyme, luminescence (ATP depletion); actives 93% (n = 1,400); in the data active means inhibition above about 7%
Jurkat cytotox: Jurkat T cell cytotoxicity, cytotoxicity control for T. brucei MetRS inhibitor project, luminescence, high throughput; shares compounds with TbMetRS inhib; Jurkat cells viability, ATP luminescence; inhibition, % at 8.3 µM; actives 12% (n = 1,400); AID 624413, 2012; in the data active means inhibition above about 15%;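 further: 0% = vehicle and 100% = reference inhibitor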
Tb MetRS inh FP: T. brucei MetRS inhibitors, orthogonal assay for T. brucei MetRS inhibitor project, biochemical, fluorescence polarization. AID 651607, 2012. inhibition, % at 11.9 µM. actives 44% (n = 1,400). purified T. brucei MetRS. shares compounds with TbMetRS inhib; in the data active means inhibition above about 17%;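 further: 0% = vehicle wells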
* hit, by the source's call.

How did CCCCNC(=S)N(CCN(CC)CC)Cc1cc2cc3c(cc2[nH]c1=O)OCO3 do in these assays?
TbMetRS inhib: 8.8*; MsrA inh: 3; HTR2A ag: 8; MsrA act: -11; AI-2 QS mod: 11; AHR act: 46; TbMetRS confirm: 16*; Jurkat cytotox: 5; Tb MetRS inh FP: 8

Results for Oc1ccccc1/C=N/Nc1nn[nH]n1 ?
TbMetRS inhib: 0; MsrA inh: -1; HTR2A ag: -1; MsrA act: -2; AI-2 QS mod: 8; AHR act: 4

Results for Cn1c(-c2ccc([N+](=O)[O-])cc2)nc2ccccc21 ?
TbMetRS inhib: 0; MsrA inh: 4; HTR2A ag: 5; MsrA act: 0; AI-2 QS mod: 12; AHR act: -3

What do the screens show for `O=C(C(=O)N1CCN(C(=O)c2ccco2)CC1)c1c[nH]c2ccccc12`?
TbMetRS inhib: 5.8*; MsrA inh: 1; HTR2A ag: -4; MsrA act: -1; AI-2 QS mod: 9; AHR act: 17; TbMetRS confirm: 12*; Jurkat cytotox: 0; Tb MetRS inh FP: 5

How did O=C(C[C@H]1C(=O)N(Cc2ccccc2)C[C@@H]1c1ccc(Br)cc1)Nc1ccc(Br)cc1 do in these assays?
TbMetRS inhib: 77*; MsrA inh: 1; HTR2A ag: 7; MsrA act: -1; TbMetRS confirm: 94*; Jurkat cytotox: 6; Tb MetRS inh FP: 83*

Results for CN(CC(=O)Nc1cccc(F)c1)C(=O)c1ccc(-n2cncn2)c([N+](=O)[O-])c1 ?
TbMetRS inhib: 51*; MsrA inh: 0; HTR2A ag: 0; MsrA act: -2; AI-2 QS mod: 16; AHR act: 2; TbMetRS confirm: 84*; Jurkat cytotox: 0; Tb MetRS inh FP: 51*

Results for Cc1cc(N2C(=O)C(=O)/C(=C(/O)c3ccccc3)C2c2cccs2)no1 (centres undefined) ?
TbMetRS inhib: 0; MsrA inh: 1; HTR2A ag: 1; MsrA act: -5; AI-2 QS mod: 3; AHR act: -2

How did CCOc1ccc(-n2c(SCC(=O)NCc3ccco3)nnc2-c2c[nH]c3ccccc23)cc1 do in these assays?
TbMetRS inhib: 12*; MsrA inh: -1; HTR2A ag: 9; MsrA act: -11; AI-2 QS mod: 14; AHR act: 0; TbMetRS confirm: 11*; Jurkat cytotox: 2; Tb MetRS inh FP: 7

What do the screens show for `O=C1COc2ccc(C(=O)CSc3nnc(NCc4ccccc4)s3)cc2N1`?
TbMetRS inhib: 8.7*; MsrA inh: -1; HTR2A ag: -4; MsrA act: -2; AI-2 QS mod: 18; AHR act: 2; TbMetRS confirm: 13*; Jurkat cytotox: 2; Tb MetRS inh FP: 14

Results for Cc1cccc(NC(=O)CSc2nnc(-c3ccco3)c(-c3ccco3)n2)c1C ?
TbMetRS inhib: 0; HTR2A ag: 0; MsrA act: -13; AI-2 QS mod: 9; AHR act: 5

How did CCOc1ccccc1C(c1c(C)n(C)n(-c2ccccc2)c1=O)c1c(C)n(C)n(-c2ccccc2)c1=O do in these assays?
TbMetRS inhib: -1; MsrA inh: -1; HTR2A ag: 3; MsrA act: -3; AI-2 QS mod: 9; AHR act: 1

What do the screens show for `OC[C@@H]1CN(Cc2ccc(-c3ccccc3)cc2)C[C@H](n2cnc3c(N4CCOCC4)ncnc32)O1`?
TbMetRS inhib: 0; MsrA inh: 0; HTR2A ag: 0; MsrA act: 2
